ChEMBL document CHEMBL4513216, “Probing the Open Global Health Chemical Diversity Library for Multistage-Active Starting Points for Next-Generation Antimalarials” (ACS Infect Dis, 2020)

Assay: Toxicity liver stage against HepG2, at 10uM
Type: cell-based
Set-up: test concentration 10 uM, cell line HepG2-A16-CD81EGFP
Conditions: human, HepG2-A16-CD81EGFP cells; read-out: INHIBITION
Procedure, shortened: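 Uninfected HepG2-A16-CD81EGFP cells, 3 × 10^3 per well, 1536-well, plated on prespotted compound at 10 μM final, parasite-free screening media added to match infected plates; puromycin 10 μM positive, DMSO 0.5% negative; run in parallel with 48 h PbLuc assay at 37 °C, 5% CO2; viability by CellTiter-Glo luminescence, normalized to controls.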

**Q.** Which cytotoxicity at 10 µM does the source give for `Cn1cc(N2CCCC(NCc3cccc4c3OCCCO4)C2)cn1` (centres undefined) here?
**A.** -8.58%

**Q.** Which cytotoxicity at 10 µM does the source give for `CN(C)c1ccc(CNC(=O)NCCc2ccccn2)cn1` here?
**A.** -4.66%

**Q.** For `CN(C)C(=O)NCC(=O)N(C)Cc1cc(-c2ccccc2)no1`, which cytotoxicity at 10 µM is on record?
**A.** 1.14%

**Q.** With `CS(=O)(=O)N1C[C@H]2CN(CC3CC3)C(=O)[C@H]2C1` as the compound, how does the cytotoxicity at 10 µM read?
**A.** 6.53%

**Q.** With `CN(C)c1ccc(C(=O)N2CCCc3cc(OC(F)(F)F)ccc32)cn1` as the compound, how does the cytotoxicity at 10 µM read?
**A.** -45.9%

**Q.** Which cytotoxicity at 10 µM does the source give for `O=c1c(NCCc2ccc(O)cc2)c(NCc2ccncc2)c1=O` here?
**A.** -5.46%

**Q.** For `CCn1nc(C)c(NC(=O)c2cc(NC(=O)C(C)C)n(C)n2)c1C`, which cytotoxicity at 10 µM is on record?
**A.** 0.568%

**Q.** For `CC(C)C(=O)NCc1ccccc1NS(=O)(=O)c1ccccc1`, which cytotoxicity at 10 µM is on record?
**A.** 9.05%

**Q.** Which cytotoxicity at 10 µM does the source give for `Cc1cnn(CCNCc2ccc(S(C)(=O)=O)cc2)c1` here?
**A.** 7.55%

**Q.** With `O=C(Cn1ccc2ccccc21)NC[C@@H]1CCCN2CCCC[C@H]12` as the compound, how does the cytotoxicity at 10 µM read?
**A.** -4.16%

**Q.** For `Cc1nc(C2CCCN(C(=O)c3cc4c(s3)CCCC4)C2)no1` (centres undefined), which cytotoxicity at 10 µM is on record?
**A.** -7.03%

**Q.** For `Cc1cc(C)nc(Nc2cccc(C3CCCN(C)C3)n2)n1` (centres undefined), which cytotoxicity at 10 µM is on record?
**A.** -4.45%

**Q.** For `COc1ccccc1C(C)NC(=O)NCCC(=O)NC1CCCCC1` (centres undefined), which cytotoxicity at 10 µM is on record?
**A.** 0.0119%

**Q.** With `Cc1nc(NCCSc2ccccn2)c2c(C)noc2n1` as the compound, how does the cytotoxicity at 10 µM read?
**A.** 18.8%

**Q.** Which cytotoxicity at 10 µM does the source give for `CC(SCC(=O)N(C)CC(=O)NC1CC1)c1ccccc1F` (centres undefined) here?
**A.** -2.49%

**Q.** With `CC(NC(=O)NCCOc1ccc(Cl)cc1)c1nncn1C` (centres undefined) as the compound, how does the cytotoxicity at 10 µM read?
**A.** -8.47%

**Q.** Which cytotoxicity at 10 µM does the source give for `Cc1cc(CN2CC[C@@H]3[C@@H](CCC(=O)N3CCc3c[nH]cn3)C2)oc1C` here?
**A.** -0.466%

**Q.** With `CC(NCc1c(C(C)C)nn(C)c1N1CCOCC1)C(N)=O` (centres undefined) as the compound, how does the cytotoxicity at 10 µM read?
**A.** -5.23%

**Q.** With `Cc1ccc(OCCCC(=O)NC(C)c2ccc(S(N)(=O)=O)cc2)cc1` (centres undefined) as the compound, how does the cytotoxicity at 10 µM read?
**A.** -2.69%

**Q.** Which cytotoxicity at 10 µM does the source give for `CCOc1ccc(OCc2nccc(-c3cc(C(=O)O)ccn3)n2)cc1` here?
**A.** -11.8%

**Q.** With `CC(C)Nc1cccc(CNC(=O)N2CCC[C@@H]2CO)c1` as the compound, how does the cytotoxicity at 10 µM read?
**A.** 1.96%

**Q.** With `O=C(Nc1cccnc1-n1cccn1)N1CCCC(N2CCCC2)C1` (centres undefined) as the compound, how does the cytotoxicity at 10 µM read?
**A.** 8.53%

**Q.** For `CCc1[nH]c2ccc(CNC(=O)c3cnc(N)nc3C)cc2c1C`, which cytotoxicity at 10 µM is on record?
**A.** -3.56%

**Q.** With `CNS(=O)(=O)C1CCN(c2cc(C(C)C)nc(C(C)C)n2)C1` (centres undefined) as the compound, how does the cytotoxicity at 10 µM read?
**A.** -3.33%

**Q.** For `N#CC(NC(=O)c1cccc2c1OCCO2)c1ccc(F)cc1F` (centres undefined), which cytotoxicity at 10 µM is on record?
**A.** -2.61%

**Q.** For `O=C(O)[C@@H]1CN(C(=O)c2ccc(O)cc2)C[C@H]1c1cccc(F)c1`, which cytotoxicity at 10 µM is on record?
**A.** -126%

**Q.** For `Cc1ncsc1CCN(C)C(=O)CN1C(=O)OC[C@@H]1c1ccccc1`, which cytotoxicity at 10 µM is on record?
**A.** -51.2%

**Q.** For `CC(=O)N(Cc1ncc(C(C)C)o1)C1CCN(Cc2nccn2C)C1` (centres undefined), which cytotoxicity at 10 µM is on record?
**A.** -3.81%

**Q.** Which cytotoxicity at 10 µM does the source give for `Cc1cccc(CC(=O)N2CCN(c3nccn3C)CC2)c1` here?
**A.** 8.68%

**Q.** For `Cc1nc(CN(C)CC(c2cccs2)N2CCOCC2)no1` (centres undefined), which cytotoxicity at 10 µM is on record?
**A.** -2.15%

**Q.** With `CCC(CO)N(Cc1ccco1)C(=O)c1ccccc1SC` (centres undefined) as the compound, how does the cytotoxicity at 10 µM read?
**A.** 6.41%

**Q.** With `CC(C)CC(=O)N(C)CC(=O)Nc1ccc(Br)cn1` as the compound, how does the cytotoxicity at 10 µM read?
**A.** -1.43%

**Q.** With `Fc1cccc(CNCC2OCCc3cn(CC4CCOCC4)nc32)c1` (centres undefined) as the compound, how does the cytotoxicity at 10 µM read?
**A.** -77.1%

**Q.** Which cytotoxicity at 10 µM does the source give for `c1cnc(N2CCC3(CCN(CC4CCOCC4)CC3)C2)nc1` here?
**A.** 1.29%

**Q.** For `CC(Nc1nc2c(cnn2C)c(=O)[nH]1)c1ccccn1` (centres undefined), which cytotoxicity at 10 µM is on record?
**A.** 13.3%

**Q.** Which cytotoxicity at 10 µM does the source give for `O=C(N1CCCC1)N1C[C@@H]2CN(Cc3ccoc3)CCO[C@@H]2C1` here?
**A.** -76.7%

**Q.** With `CC(=O)N1CCN([C@@H]2CC[C@@H](NC(=O)c3cncc(C)c3)[C@H]2O)CC1` as the compound, how does the cytotoxicity at 10 µM read?
**A.** 2.6%

**Q.** For `COCCCC1(C(=O)O)CCCN(C(=O)c2ccc(C(C)C)[nH]c2=O)C1` (centres undefined), which cytotoxicity at 10 µM is on record?
**A.** -52.9%

**Q.** Which cytotoxicity at 10 µM does the source give for `CSC(C)(C)CNC(=O)NC1CCN(CC=C(C)C)CC1` here?
**A.** -6.45%

**Q.** Which cytotoxicity at 10 µM does the source give for `COCc1noc(-c2ccc(N3CCCCC3CO)nc2)n1` (centres undefined) here?
**A.** -2.38%

**Q.** For `CCCN1CCC(c2nc3ccc(-c4ccncc4)cn3n2)CC1`, which cytotoxicity at 10 µM is on record?
**A.** -117%

**Q.** Which cytotoxicity at 10 µM does the source give for `CCc1nnc(CN(CC)C(=O)C2CC(=O)N(C3CC3)C2)o1` (centres undefined) here?
**A.** -0.143%

**Q.** For `Cc1ccsc1C(=O)N1C[C@@H](C(=O)O)[C@H](C(C)C)C1`, which cytotoxicity at 10 µM is on record?
**A.** 9.42%

**Q.** Which cytotoxicity at 10 µM does the source give for `Cc1ccc(N2CC3(CCN(Cc4nccn4C)C3)CC2=O)s1` (centres undefined) here?
**A.** -81.9%
